Experimental data published in publication PMC4077163 (Bioorganic & medicinal chemistry letters, 2014).
Square brackets hold non-standard residues; d marks the D form. Peptide text beside a SMILES is read from it. * marks the point of attachment. pY = N[C@@H](Cc1ccc(OP(=O)(O)O)cc1)C(=O)O; Hydrocinnamoyl = O=C(CCc1ccccc1)*; Ac6c = NC1(C(=O)O)CCCCC1; Cbz = O=C(OCc1ccccc1)*

Key:
Grb2 SH2 domain [1] = target: T1, Grb2 SH2 domain (Homo sapiens, UniProt P62993); experiment: Isothermal titration calorimetry; type: binding; details: for ΔG° / ΔH° / −TΔS°: ITC, 25 °C, HEPES (50 mM), NaCl (150 mM), pH 7.45 ± 0.05; for potency relative to indolyl compound 10: from ITC data of Table 1
T1 sequence (P62993 60-152 limits assumed): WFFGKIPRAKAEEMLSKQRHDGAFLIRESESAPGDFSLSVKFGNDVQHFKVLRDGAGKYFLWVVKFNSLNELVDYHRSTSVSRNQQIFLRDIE
Summary of the method: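 Tripeptide phosphotyrosine-analogue ligands were titrated against the Grb2 SH2 domain by ITC at 25 °C in 50 mM HEPES, 150 mM NaCl, pH 7.45 ± 0.05. Ka, ΔG°, ΔH° and ΔS° were taken from the titrations. Each ligand had three or more runs. The n value of each run was normalized by adjusting ligand concentration, then the runs were averaged.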

Grb2 SH2 domain [2] = target: T1, Grb2 SH2 domain; experiment: Literature affinity; type: binding; details: ratio of literature IC50 values, more potent than 3

SMILES | Kd (Grb2 SH2 domain [1]) | ΔG° (Grb2 SH2 domain [1]) | ΔH° (Grb2 SH2 domain [1]) | −TΔS° (Grb2 SH2 domain [1]) | potency relative to indolyl compound 10 (Grb2 SH2 domain [1]) | potency relative to 3 (Grb2 SH2 domain [2])
CC(=O)N[C@@H](Cc1ccc(OP(=O)(O)O)cc1)C(=O)NC1(C(=O)N[C@@H](CC(N)=O)C(N)=O)CCCCC1 [Compound 7] (HELM PEPTIDE1{[ac].[O=C([C@H](Cc1ccc(OP(=O)(O)O)cc1)N[*:1])[*:2]].[O=C(C1(N[*:1])CCCCC1)[*:2]].N.[am]}$$$$V2.0) | 143 nM | -9.3 ± 0.1 kcal/mol | -8.5 ± 0.4 kcal/mol | -0.8 ± 0.4 kcal/mol |  | 
NC(=O)C[C@H](NC(=O)C1(NC(=O)[C@H](Cc2ccc(OP(=O)(O)O)cc2)NC(=O)OCc2ccccc2)CCCCC1)C(N)=O [Compound 8] (Cbz-[pY]-[Ac6c]-Asn-NH2) | 154 nM | -9.3 ± 0.1 kcal/mol | -9.3 ± 0.3 kcal/mol | 0.0 ± 0.1 kcal/mol |  | 
NC(=O)C[C@H](NC(=O)C1(NC(=O)[C@H](Cc2ccc(OP(=O)(O)O)cc2)NC(=O)CCC2CCCCC2)CCCCC1)C(N)=O [Compound 12] | 34.7 nM | -10.2 ± 0.1 kcal/mol | -10.0 ± 0.5 kcal/mol | -0.2 ± 0.1 kcal/mol | about two-fold more potent | 
NC(=O)C[C@H](NC(=O)C1(NC(=O)[C@H](Cc2ccc(OP(=O)(O)O)cc2)NC(=O)OCc2cccc(N)c2)CCCCC1)C(N)=O [Compound 9] | 114 nM | -9.5 ± 0.1 kcal/mol | -9.1 ± 0.5 kcal/mol | -0.4 ± 0.3 kcal/mol |  | about 65 fold
Cn1cc(CCC(=O)N[C@@H](Cc2ccc(OP(=O)(O)O)cc2)C(=O)NC2(C(=O)N[C@@H](CC(N)=O)C(N)=O)CCCCC2)c2ccccc21 [Compound 10] | 87.7 nM | -9.6 ± 0.1 kcal/mol | -10.0 ± 0.3 kcal/mol | +0.4 ± 0.1 kcal mol^−1 |  | 
NC(=O)C[C@H](NC(=O)C1(NC(=O)[C@H](Cc2ccc(OP(=O)(O)O)cc2)NC(=O)CCc2ccccc2)CCCCC1)C(N)=O [Compound 11] (Hydrocinnamoyl-[pY]-[Ac6c]-Asn-NH2) | 42.7 nM | -10.1 ± 0.1 kcal/mol | -9.5 ± 0.5 kcal/mol | -0.6 ± 0.1 kcal/mol | about two-fold more potent | 
